The species entered for data set [1] is Homo sapiens. Put plainly: Selectivity ratio of Ki for displacement of [3H]N-methylspiperone from human D2L receptor expressed in HEK293 cell membranes to Ki for displacement of [3H]N-methylspiperone from human D3 receptor expressed in HEK293 cell membranes. A general note: Loss of bound radioactivity is the signal in a displacement assay; it reports binding, not function.

Data set [2] addresses T1, D(3) dopamine receptor (Homo sapiens, UniProt P35462). Description: Agonist activity at human D3 receptor expressed in CHO cells assessed as stimulation of quinpirole-induced mitogenesis. It is filed as cell-based.
Data set [3] has as its target T1, D(3) dopamine receptor. Put plainly: Agonist activity at human D3 receptor expressed in CHO cells assessed as stimulation of quinpirole-induced mitogenesis relative to control. Further details: concentration or dose not given beside the values. It is filed as cell-based.
Data set [4] addresses T2, 5-hydroxytryptamine receptor 2C (Homo sapiens, UniProt P28335).
T2 sequence (P28335 whole entry): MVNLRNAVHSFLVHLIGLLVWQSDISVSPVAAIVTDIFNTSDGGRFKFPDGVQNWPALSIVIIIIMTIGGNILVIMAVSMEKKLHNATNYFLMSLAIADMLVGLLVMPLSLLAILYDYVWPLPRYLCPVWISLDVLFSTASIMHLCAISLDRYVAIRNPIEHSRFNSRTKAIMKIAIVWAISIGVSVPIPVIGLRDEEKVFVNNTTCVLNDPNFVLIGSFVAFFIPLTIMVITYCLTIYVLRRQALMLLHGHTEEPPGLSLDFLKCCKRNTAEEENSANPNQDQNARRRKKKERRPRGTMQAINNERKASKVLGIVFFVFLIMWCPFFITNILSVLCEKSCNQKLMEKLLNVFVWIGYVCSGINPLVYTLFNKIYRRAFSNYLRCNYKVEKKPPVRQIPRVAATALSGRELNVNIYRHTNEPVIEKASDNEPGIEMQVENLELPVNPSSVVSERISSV
Put plainly: Displacement of [125I] DOI from 5HT2C receptor (unknown origin).

Data set [5] can be described thus: Metabolic stability in rat liver microsomes assessed as parent compound remaining at 10 uM measured after 60 mins in presence of NADPH regenerating system by LC/MS/MS analysis. The class given is ADME, Microsome. Conditions: read-out: Stability. In a few lines: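 Compound at 10 μM final was incubated with rat liver microsomes at 0.5 mg/mL in 100 mM potassium phosphate, pH 7.4, with an NADPH regenerating system. Buprenorphine served as positive control. Parent disappearance was followed by LC/MS/MS, and percent remaining was reported at 60 min. Reactions were run in triplicate.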

Data set [6] deals with T3, 5-hydroxytryptamine receptor 1A (Homo sapiens) (UniProt P08908).
T3 sequence (whole entry): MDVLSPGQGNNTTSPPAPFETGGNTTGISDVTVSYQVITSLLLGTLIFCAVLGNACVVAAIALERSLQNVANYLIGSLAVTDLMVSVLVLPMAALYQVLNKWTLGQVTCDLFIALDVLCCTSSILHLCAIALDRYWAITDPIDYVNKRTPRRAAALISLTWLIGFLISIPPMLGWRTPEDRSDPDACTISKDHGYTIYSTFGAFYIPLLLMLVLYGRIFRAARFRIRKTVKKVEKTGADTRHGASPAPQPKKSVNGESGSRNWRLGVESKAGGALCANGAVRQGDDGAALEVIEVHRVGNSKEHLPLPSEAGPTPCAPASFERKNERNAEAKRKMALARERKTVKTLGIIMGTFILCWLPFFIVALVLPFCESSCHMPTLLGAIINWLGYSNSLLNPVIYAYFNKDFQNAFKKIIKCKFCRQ
Put plainly: Agonist activity at 5-HT1A receptor (unknown origin) assessed as stimulation of [35S]GTPgammaS binding relative to control. The class given is functional.

The nature of data set [7]: Cmax in Long-Evans rat plasma at 10 mg/kg, po measured up to 24 hrs by LC/MS/MS analysis. Set-up: dose 10 mg/kg, route oral. The class given is ADME, organism-based.
Data set [8] can be described thus: Cmax in Long-Evans rat brain at 10 mg/kg, po measured up to 24 hrs by LC/MS/MS analysis. The class given is ADME, organism-based. Further details: dose 10 mg/kg, route oral. Conditions: in vivo.
Data set [9] is described as follows: Tmax in Long-Evans rat plasma at 10 mg/kg, po measured up to 24 hrs by LC/MS/MS analysis. It is filed as ADME, organism-based.
Data set [10] in a line: Tmax in Long-Evans rat brain at 10 mg/kg, po measured up to 24 hrs by LC/MS/MS analysis. The class given is ADME, organism-based.
The nature of data set [11]: AUC (0 to t) in Long-Evans rat brain at 10 mg/kg, po measured up to 24 hrs by LC/MS/MS analysis. The class given is ADME, organism-based. Conditions: in vivo.
Data set [12] is described as follows: AUC (0 to t) in Long-Evans rat plasma at 10 mg/kg, po measured up to 24 hrs by LC/MS/MS analysis. The class given is ADME, organism-based. Further details: time < 24 hr, dose 10 mg/kg, route oral.
The target of data set [13] is D(2) dopamine receptor (Homo sapiens, UniProt P14416). Put plainly: Displacement of [3H]N-methylspiperone from human D2L receptor expressed in HEK293 cell membranes measured after 60 mins by scintillation counting method. In a few lines: (§1)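 Membranes from HEK293 cells stably expressing human D2L or D3 were used at 20 μg protein/well in EBSS buffer, pH 7.4, with 0.4 nM [3H]N-methylspiperone. Compounds were run as 10 half-log dilutions in triplicate for 1 h at rt, with nonspecific binding defined by 10 μM (+)-butaclamol. Reactions were filtered onto GF/B and counted by scintillation.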
D(2) dopamine receptor, sequence (P14416 whole entry): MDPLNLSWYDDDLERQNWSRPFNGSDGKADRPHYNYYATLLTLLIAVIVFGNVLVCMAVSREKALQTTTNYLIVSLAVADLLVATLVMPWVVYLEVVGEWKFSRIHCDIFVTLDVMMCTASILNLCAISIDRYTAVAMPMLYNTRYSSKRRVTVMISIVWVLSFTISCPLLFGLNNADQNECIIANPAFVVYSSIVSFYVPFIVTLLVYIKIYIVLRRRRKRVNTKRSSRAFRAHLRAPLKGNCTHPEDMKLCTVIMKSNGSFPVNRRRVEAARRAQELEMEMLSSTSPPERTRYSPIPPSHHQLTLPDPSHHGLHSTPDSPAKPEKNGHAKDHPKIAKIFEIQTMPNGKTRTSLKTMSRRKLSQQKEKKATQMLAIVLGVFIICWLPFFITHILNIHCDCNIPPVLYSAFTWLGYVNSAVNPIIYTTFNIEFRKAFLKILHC

Data set [14] deals with T1, D(3) dopamine receptor. Description: Displacement of [3H]N-methylspiperone from human D3 receptor expressed in HEK293 cell membranes measured after 60 mins by scintillation counting method. In a few lines: as §1

SMILES strings stand for the structures.

T1 sequence (P35462 whole entry): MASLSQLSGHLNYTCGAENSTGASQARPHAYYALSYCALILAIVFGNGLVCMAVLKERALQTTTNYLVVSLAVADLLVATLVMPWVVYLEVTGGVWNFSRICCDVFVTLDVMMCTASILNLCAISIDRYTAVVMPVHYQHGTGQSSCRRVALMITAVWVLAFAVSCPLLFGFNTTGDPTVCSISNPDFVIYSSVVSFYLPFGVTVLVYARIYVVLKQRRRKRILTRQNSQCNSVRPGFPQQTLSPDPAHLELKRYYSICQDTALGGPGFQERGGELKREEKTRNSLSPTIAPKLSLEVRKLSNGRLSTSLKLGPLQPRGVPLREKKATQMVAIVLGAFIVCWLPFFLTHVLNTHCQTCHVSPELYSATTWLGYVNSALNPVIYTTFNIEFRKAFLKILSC

On to `CCc1cc2c(cc1N1CCN(CC(O)CCNC(=O)c3cc4ccccc4o3)CC1)OCO2` (stereo not drawn), for which the Ratio Ki in [1] is 61.
For orientation: EC50 means the midpoint of the concentration-response curve. By Ki is commonly meant the equilibrium dissociation constant of an inhibitor or competing ligand from its target. On to `CCc1cc(Cl)c(OC)c(N2CCN(CC(F)CCNC(=O)c3cc4ccccc4[nH]3)CC2)c1` (racemic), for which the Ratio Ki in data set [1] turned out to be 746. The EC50 in [2] is over 5.4 µM. Moreover, the Activity in [3] was found to be 2.7%. Also, the Ki in data set [4] was over 8.9 µM. In [5], the remaining at 1 h, 10 µM was found to be 75%.
Consider `CCc1cccc(N2CCN(CC(F)CCNC(=O)c3cc4ccccc4o3)CC2)c1Cl` (stereo not drawn), for which, in data set [1], the Ratio Ki amounted to 134. Moreover, the EC50 in data set [2] is over 7.5 µM. Besides, the values for the Activity in data set [3] and in data set [6] were 15.5% and 43%, respectively. For the same compound, the remaining at 1 h, 10 µM in data set [5] was found to be 34%.
Turning to `CCc1cc(Cl)c(OC)c(N2CCN(CC(O)CCNC(=O)c3ccc4c(c3)OCO4)CC2)c1` (stereo not drawn), the Ratio Ki in data set [1] was determined as 15.
As to `CCc1cccc(N2CCN(CC(O)CCNC(=O)c3cc4ccccc4[nH]3)CC2)c1Cl` (racemic), in data set [5], the remaining at 1 h, 10 µM lay in the range of 57 to 86%.
In general, Tmax refers to the time from dosing to the highest level. For `CCc1cccc(N2CCN(C[C@H](O)CCNC(=O)c3cc4ccccc4[nH]3)CC2)c1Cl`, in data set [6], the Activity came out at 74%. The remaining at 1 h, 10 µM in data set [5] fell in the range of 57 to 86%. Also, the Cmax is 0.291 to 0.305 µM in [7] and 3850 pmol/g in data set [8]. The Tmax in [9] and in data set [10] was 2 h in each case. In [11], this compound had an AUCt of 21600 pmol·h/g.
`CCc1cc(Cl)c(OC)c(N2CCN(CC(O)CCNC(=O)c3cc4ccccc4[nH]3)CC2)c1` (racemic): in data set [5], the remaining at 1 h, 10 µM was 57 to 86%.
In the case of `CCc1cccc(N2CCN(CC(F)CCNC(=O)c3cc4ccccc4[nH]3)CC2)c1Cl` (racemic), in data set [1], the Ratio Ki was determined as 327. Further, the EC50 in data set [2] is over 6.8 µM. Further, the Activity in [3] was 5.4%. Also, the remaining at 1 h, 10 µM in [5] is 38%.
The AUC(0-t) is exposure summed from dosing to a finite time, without extrapolation to infinity. Turning to `CCc1cc(Cl)c(OC)c(N2CCN(C[C@H](O)CCNC(=O)c3cc4ccccc4[nH]3)CC2)c1`, the Activity in data set [3] was 17.7%. Moreover, the remaining at 1 h, 10 µM in data set [5] was 57 to 86%. The compound further had a Cmax in data set [8] of 1796.6 pmol/g. Moreover, in [10], the Tmax is 4 h. The AUC(0-t) at 24 h in data set [12] came to 2200 nM·h. In [11], this compound returned an AUCt of 8412 pmol·h/g.
With `CCc1cc(Cl)c(OC)c(N2CCN(C[C@@H](O)CCNC(=O)c3cc4ccccc4[nH]3)CC2)c1`, in data set [3], the Activity stood at 17%. Besides, in [5], the remaining at 1 h, 10 µM lay in the range of 57 to 86%. In [8], this compound gave a Cmax of 959.9 pmol/g. For the same compound, in [10], the Tmax is 4 h. The compound also showed an area under the curve AUC(0-t) at 24 h in data set [12] of 1070 nM·h. Besides, the AUCt in data set [11] is 4360 pmol·h/g.
Take `CCc1cccc(N2CCN(C[C@H](F)CCNC(=O)c3cc4ccccc4[nH]3)CC2)c1Cl`: the Ratio Ki in [1] amounted to 215. Further, the remaining at 1 h, 10 µM in data set [5] is 57 to 70%.
In the case of `CCc1cc(Cl)c(OC)c(N2CCN(C[C@H](F)CCNC(=O)c3cc4ccccc4[nH]3)CC2)c1`, the Ratio Ki in [1] amounted to 1650. Further, the remaining at 1 h, 10 µM in data set [5] is 57 to 70%.
The like results for `CCc1cccc(N2CCN(C[C@@H](F)CCNC(=O)c3cc4ccccc4[nH]3)CC2)c1Cl` were, in that order, 1060 and 57 to 70%.
For the compound `CCc1cc(Cl)c(OC)c(N2CCN(C[C@@H](F)CCNC(=O)c3cc4ccccc4[nH]3)CC2)c1`, the Ratio Ki in data set [1] came to 535. The remaining at 1 h, 10 µM in data set [5] is 57 to 70%.
On to `CCc1cccc(N2CCN(CC(O)CCNC(=O)c3ccc4c(c3)OCO4)CC2)c1Cl` (stereo not drawn), for which the Ki was determined as 0.424 µM in [13] and 0.00302 µM in data set [14]. For the same compound, in data set [1], the Ratio Ki amounted to 140.
Turning to `CCc1cccc(N2CCN(C[C@@H](O)CCNC(=O)c3cc4ccccc4[nH]3)CC2)c1Cl`, in data set [6], the Activity turned out to be 69%. Moreover, the remaining at 1 h, 10 µM in data set [5] lay within 57 to 86%. Further, the Cmax in data set [8] lay within 2670 to 3670 pmol/g. Also, the Tmax in data set [9] and in [10] was 2 h throughout. In data set [11], this compound displayed an AUCt of 16665 pmol·h/g.
With `CCc1cc(Cl)c(OC)c(N2CCN(CC(F)CCNC(=O)c3cc4ccccc4o3)CC2)c1` (stereo not drawn), the Ratio Ki in [1] is 108. Also, in data set [2], the EC50 is over 4 µM. Besides, the Activity in data set [3] was found to be 5.1%. The remaining at 1 h, 10 µM in data set [5] came out at 12%.

For the origin of these results see ChEMBL document CHEMBL4414587 (J Med Chem, 2019).
